# Measurements from different studies.
# Target: Serine/threonine-protein kinase 38 (STK38, Homo sapiens, UniProt Q15208)
Structure (SMILES),test,conditions,remaining binding [%]
CCOC(=O)c1cc2cc(-c3cc(C(=O)NCc4ccc(C(=O)O)cc4)nn3C)ccc2[nH]1,"cell-free assay, competition with immobilised ligand",0.1 µM,95
N[C@@H]1CCN(c2nccc(-c3cnn4ncccc34)n2)C1,binding,1 µM,84
Cc1nc(N2CC[C@@H](O)C2)ncc1-c1cc(C(F)(F)F)cc2[nH]ncc12,"binding, competition with immobilised ligand",1 µM,95
CNC(=O)[C@@H]1CC[C@@H](n2c(-c3ccc4cnccc4c3)nc3ccc(C(=O)NCc4cccc(C(N)=O)c4)cc32)C1,"binding, competition with immobilised ligand",1 µM,62
Nc1ncc2c(n1)-c1c([nH]c3ccc(C#CC4CC4)cc13)CCCC2,"binding, competition with immobilised ligand",1 µM,87
O=C(c1ccc(Nc2nccc(-c3cc4ccccc4s3)n2)cc1)N1CCC(N2CCCC2)CC1,"binding, competition with immobilised ligand",1 µM,76
COc1ccnn2ncc(-c3ccnc(N(C)C)n3)c12,binding,1 µM,100
C=CC(=O)N1CCC(C(=O)NCC(=O)N2CCN(c3nc(-c4cnc(N)nc4C(F)F)nc(N4CCOCC4)n3)CC2)CC1,"binding, competition with immobilised ligand",1 µM,88
Cc1cnn2ncc(-c3ccnc(N(C)C)n3)c2c1,binding,1 µM,100
COc1ccc2c(O[C@@H]3C[C@H]4C(=O)N[C@]5(C(=O)O)CC5/C=C\CCCCC[C@H](NC(=O)OC5CCCC5)C(=O)N4C3)cc(-c3csc(NC(=O)C(C)C)n3)nc2c1C (stereo partly drawn),"cell-free assay, competition with immobilised ligand",1 µM,50
C[C@H]1CCN(c2nccc(-c3cnn4ncccc34)n2)C1,binding,1 µM,93
O=C(NCCCN1CCOCC1)c1ccc(Nc2ncc(Cl)c(-c3ccc(Cl)s3)n2)cc1,"binding, competition with immobilised ligand",1 µM,76
c1cncc(-c2cccc(Nc3nccc(NC4CCCCC4)n3)c2)c1,"binding, competition with immobilised ligand",10 µM,89
CN(C)c1nccc(-c2cnn3ncccc23)n1,binding,1 µM,74
O=C(NCC1CCOCC1)c1n[nH]cc1NC(=O)c1c(F)cccc1F,"binding, competition with immobilised ligand",1 µM,84
Cn1nc(C(F)(F)F)cc1-c1cnc(N2CCc3cc(S(=O)(=O)Nc4c(F)cc(Cl)cc4F)cc(N4CCCC4=O)c32)nc1,"cell-free assay, competition with immobilised ligand",1 µM,97
O=C(c1ccc(Nc2ncc(Cl)c(-c3ccc(Cl)s3)n2)cc1)N1CCC(N2CCCC2)CC1,"binding, competition with immobilised ligand",1 µM,67
Cc1cc(-n2nc(Cc3cc(F)cc(C(F)(F)F)c3)nc2C)ccc1C(N)=O,"cell-free assay, competition with immobilised ligand",1 µM,83
CN(CCCC(F)(F)F)c1nccc(-c2cnn3ncccc23)n1,binding,1 µM,100
O=C(NCc1ncc(C(F)(F)F)cc1Cl)c1ccc2c(c1)C1(CCS(=O)(=O)CC1)[C@H](C1CC1)N2S(=O)(=O)c1ccc(F)cc1,"cell-free assay, competition with immobilised ligand",1 µM,92
CCN1CCN(Cc2ccc(C(=O)Nc3ccc(C)c(Oc4ccc5c(c4)CC(=O)N5)c3)cc2C(F)(F)F)CC1,"binding, competition with immobilised ligand",1 µM,100
